# Measured values as given in publication PMC6279241 (Science signaling, 2018).
# Changes are numbered by the printed parent chain. Numbered stars: 1 amine (or outer) side, 2 acyl side, 3 side chain; on linkers, the order of the positions; unused ones are H or OH. Bridge positions count the residues as written; N and C are the ends. Square brackets hold non-standard residues; d marks the D form. Peptide text beside a SMILES is read from it. * marks the point of attachment. Leu(3R-OH,Nα-propionyl) = CCC(=O)N[C@H](C(=O)*)[C@H](O)C(C)C; X1 = CC(C)[C@@H](O[*:3])[C@H](N[*:1])C(=O)[*:2]; NMeT = CN[C@H](C(=O)O)[C@@H](C)O; dPhLac = O=C(O)[C@H](O)Cc1ccccc1; NMeA = CN[C@@H](C)C(=O)O; NMeDha = C=C(NC)C(=O)O
# Legend:
# [1] = target: Gαi/q(R54K) (Homo sapiens, UniProt P63096, H188P/K180P/T187Y/V185I/V50I/V72L/Y69F); test: Nucleotide exchange; format: biochemical; details: in vitro
# [2] = tested on: 92.1 cells; test: Flow cytometry of DNA content; format: cell-based, human; details: 92.1, 3 days
# How it was run: (§1)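 Cells were treated with test compound for 3 days, then stained with propidium iodide for DNA content and run on a FACScan flow cytometer. The sub-G1 fraction gave apoptosis; S- and G2/M-phase fractions gave proliferation. Mean ± SEM of 4 experiments. t-tests were corrected with the Holm-Sidak method.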
# [3] = target: T1, Gαq(Q209L) / Gβγ (Mus musculus, UniProt P21279, Q209L); test: Co-purification of endogenous Gβγ with affinity-tagged constitutively active Gαq; format: cell-based; details: FR 1 μM, 24 hours; n=3
# T1 sequence (P21279 1-359 Q209L): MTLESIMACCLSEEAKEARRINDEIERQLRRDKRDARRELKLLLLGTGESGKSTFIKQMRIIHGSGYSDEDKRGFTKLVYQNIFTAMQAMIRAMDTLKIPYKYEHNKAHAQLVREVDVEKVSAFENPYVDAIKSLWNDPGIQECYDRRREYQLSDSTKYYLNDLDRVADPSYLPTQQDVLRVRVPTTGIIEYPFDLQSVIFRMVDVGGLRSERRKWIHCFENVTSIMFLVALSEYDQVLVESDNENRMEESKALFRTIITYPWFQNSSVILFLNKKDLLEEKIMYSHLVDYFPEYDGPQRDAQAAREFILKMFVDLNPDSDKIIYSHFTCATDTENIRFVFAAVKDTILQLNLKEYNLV
# How it was run: (§2)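 HEK293 cells were transfected with mouse Gαq, either wild type or Q209L. A FLAG-StrepII-StrepII tag flanked by Gly/Ser linkers was inserted between residues 124 and 125. After 24 h, cells got FR (1 μM) or DMSO for 24 h. They were lysed in 50 mM Tris pH 8.0, 100 mM NaCl, 5 mM EDTA, 1 mM MgCl2, 0.5% IGEPAL, ± 1 μM FR. StrepTactin then anti-FLAG purification at 4 °C. Immunoblot for FLAG and Gβ; 3 independent experiments.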
# [4] = target: T2, Gαq(Q209L) (Mus musculus, UniProt P21279, Q209L); test: SRE; format: cell-based; details: read-out: IC50, inhibition of transcriptional reporter driven by constitutively active Gαq; SRE(L) reporter
# T2 sequence (P21279 1-359 Q209L): T1 sequence (P21279 1-359 Q209L)
# How it was run: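 Firefly luciferase signal from the Gα-driven transcriptional reporter was normalized to co-transfected Renilla luciferase from a constitutive promoter.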
# [5] = target: T3, Gα13(Q226L) / Gβ1γ2 (Homo sapiens, UniProt Q14344, Q226L); test: Split-luciferase complementation between Gβ1γ2 and constitutively active Gα13; format: cell-based
# T3 sequence (Q14344 1-377 Q226L): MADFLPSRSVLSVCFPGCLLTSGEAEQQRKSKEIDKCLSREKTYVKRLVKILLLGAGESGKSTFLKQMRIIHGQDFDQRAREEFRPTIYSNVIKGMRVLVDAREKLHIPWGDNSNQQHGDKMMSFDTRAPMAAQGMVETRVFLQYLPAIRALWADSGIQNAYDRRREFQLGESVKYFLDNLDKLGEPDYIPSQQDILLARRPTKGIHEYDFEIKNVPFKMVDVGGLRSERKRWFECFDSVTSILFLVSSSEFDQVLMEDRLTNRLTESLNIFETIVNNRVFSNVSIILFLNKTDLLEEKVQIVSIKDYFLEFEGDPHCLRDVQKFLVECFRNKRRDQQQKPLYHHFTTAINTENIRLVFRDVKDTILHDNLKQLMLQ
# How it was run: (§3)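 Split click beetle green luciferase in transiently transfected HEK293 cells. The N-terminal fragment sat in the helical-domain αB-αC loop of wild type or Q226L Gα13. The C-terminal fragment was fused to the N-terminus of Gβ1 (with untagged Gγ2 co-transfected) or of the LARG RGS domain. Cells were treated 18 h with test compound or DMSO, then reconstituted luciferase activity was read. Triplicate wells; 3 experiments on different days.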
# [6] = tested on: Mel202 cells; test: Cell viability/proliferation; format: cell-based, human; details: read-out: EC50, inhibition of proliferation (viability)
# How it was run: (§4)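 Water-soluble tetrazolium salt (WST-8) viability assay run per the maker's protocol. Cells were grown in RPMI 1640 with 10% FBS and antibiotics at 37 °C, 5% CO2. Fold-change in viability over time was followed at increasing test compound concentrations, and EC50 was taken from concentration-response data. Mean ± SEM of 4 experiments, each in triplicate.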
# [7] = tested on: 92.1 cells; test: Melanocytic pigmentation of 92.1 cells; format: cell-based, human; details: 92.1, 3 days, vs vehicle
# How it was run: (§5)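 Cells were treated with test compound for 3 days, then pelleted and examined macroscopically for pigmentation against vehicle (DMSO). Representative images are from one of 3 experiments, each in triplicate.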
# [8] = tested on: OCM-1A cells; test: Quantitative RT-PCR of PRC2-regulated genes in OCM-1A cells; format: cell-based, human; details: qRT-PCR
# [9] = tested on: Gαi/q; test: Attenuation of cannabinoid receptor-evoked inhibition of forskolin-induced cAMP; format: cell-based; details: read-out: IC50, attenuation of Gαi/q-mediated inhibition of forskolin-induced cAMP accumulation; Neuro2A, cannabinoid type 1 receptors, WIN 55,212-2
# [10] = tested on: 92.1 cells; test: Cell viability/proliferation; format: cell-based, human; details: read-out: EC50, inhibition of proliferation (viability)
# How it was run: as §4
# [11] = tested on: OCM-1A cells; test: Flow cytometry of DNA content; format: cell-based, human; details: 3 days
# How it was run: as §1
# [12] = tested on: OCM-1A cells; test: Cell viability/proliferation; format: cell-based, human; details: even at 10 μM
# How it was run: as §4
# [13] = tested on: Mel202 cells; test: IP1 abundance; format: cell-based, human; details: Mel202, Gαq(Q209L)-driven
# How it was run: (§6)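 Homogeneous IP1 immunoassay (IP-One kit). Seeding was 10,000 Mel202, 20,000 92.1 or 20,000 OCM-1A cells per well. After overnight culture, cells got test compound or DMSO and were incubated until the next day. Stimulation buffer was added for 1 h, then IP1-d2 and anti-IP1 cryptate for 60 min at room temperature. IP1 was read from kit standard curves. Mean ± SEM of 4 experiments, each in triplicate.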
# [14] = tested on: Mel202 cells; test: Immunofluorescence staining of melanocytic markers in Mel202 cells; format: cell-based, human
# How it was run: (§7)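 Immunofluorescence for TYR, DCT and PMEL. An equal volume of 2× fixative (PBS, 4% paraformaldehyde, 0.4% glutaraldehyde) was added to cells in growth medium for 15 min at 37 °C. Cells were permeabilized with 0.1% Triton X-100 for 5 min, blocked with 2% fish gelatin, and labelled with Alexa Fluor secondaries. The proportion of marker-positive cells was compared with Fisher's exact test. Representative of 3 experiments.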
# [15] = target: T4, wild type Gαq / Gβγ (Mus musculus, UniProt P21279); test: Co-purification of endogenous Gβγ with affinity-tagged wild type Gαq; format: cell-based; details: FR 1 μM, 24 hours; n=3
# T4 sequence (P21279 1-359): T1 sequence (P21279 1-359 Q209L) with L209Q
# How it was run: as §2
# [16] = tested on: 92.1 cells; test: IP1 abundance; format: cell-based, human; details: 92.1, Gαq(Q209L)-driven
# How it was run: as §6
# [17] = tested on: OCM-1A cells; test: Morphology; format: cell-based, human; details: 3 days
# How it was run: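 Cells were treated with test compound for 3 days and imaged by phase contrast on an inverted microscope with a 10× objective. Representative fields are from one of 3 experiments.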
# [18] = tested on: Mel202 cells; test: Melanocytic pigmentation of Mel202 cells; format: cell-based, human; details: Mel202, 3 days, vs vehicle
# How it was run: as §5
# [19] = target: T5, Gα13(Q226L) (Homo sapiens, UniProt Q14344, Q226L); test: SRE; format: cell-based; details: SRE(L) reporter
# T5 sequence (Q14344 1-377 Q226L): T3 sequence (Q14344 1-377 Q226L)
# How it was run: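 SRE(L) promoter-driven firefly luciferase transcriptional reporter activated by constitutively active Gα13. Firefly signal was normalized to co-transfected Renilla luciferase expressed from a constitutive promoter.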
# [20] = tested on: 92.1 cells; test: RNA-Seq gene expression in FR-treated 92.1 cells; format: cell-based, human; details: 92.1, 100 nM FR
# [21] = tested on: OCM-1A cells; test: IP1 abundance; format: cell-based, human; details: BRAF(V600E)-driven
# How it was run: as §6
# [22] = target: wild type Gα13 / Gβ1γ2 (Homo sapiens, UniProt Q14344); test: Split-luciferase complementation between Gβ1γ2 and wild type Gα13; format: cell-based
# How it was run: as §3
# [23] = tested on: Gαi/q(R54K); test: Attenuation of cannabinoid receptor-evoked inhibition of forskolin-induced cAMP; format: cell-based; details: Neuro2A
# [24] = target: T6, Gα13(Q226L) / LARG-RGS (Homo sapiens, UniProt Q14344, Q226L); format: cell-based; details: split luciferase
# T6 sequence (Q14344 1-377 Q226L): T3 sequence (Q14344 1-377 Q226L)
# How it was run: as §3
# [25] = tested on: Mel202 cells; test: Flow cytometry of DNA content; format: cell-based, human; details: Mel202, 3 days
# How it was run: as §1
# [26] = tested on: 92.1 cells; test: Immunofluorescence staining of melanocytic markers in 92.1 cells; format: cell-based, human
# How it was run: as §7
# [27] = target: Gαi/q(Q204L) (Homo sapiens, UniProt P63096, H188P/K180P/K54R/Q204L/T187Y/V185I/V50I/V72L/Y69F); test: GTP hydrolysis; format: biochemical; details: FR 25 μM
# How it was run: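 His-tagged Gαi/q(Q204L) was expressed in E. coli; it is Gαi1 carrying eight Gαq-type substitutions. The protein (3 μM) was in 50 mM Tris-HCl pH 8.0, 5 mM MgCl2, 1 mM EDTA, 0.5 mM DTT. Reaction started with γ32P-GTP (100 nM final, 100 Ci/mmol); protein was in >10-fold excess. FR (25 μM final) or DMSO was added partway. Aliquots were quenched in 1N formic acid and resolved on PEI-cellulose TLC. Triplicate, ≥3 days, different protein preparations.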
# Sequence of Gαi/q(R54K) (Homo sapiens, UniProt P63096, H188P/K180P/T187Y/V185I/V50I/V72L/Y69F) (P63096 whole entry V50I/Y69F/V72L/K180P/V185I/T187Y/H188P): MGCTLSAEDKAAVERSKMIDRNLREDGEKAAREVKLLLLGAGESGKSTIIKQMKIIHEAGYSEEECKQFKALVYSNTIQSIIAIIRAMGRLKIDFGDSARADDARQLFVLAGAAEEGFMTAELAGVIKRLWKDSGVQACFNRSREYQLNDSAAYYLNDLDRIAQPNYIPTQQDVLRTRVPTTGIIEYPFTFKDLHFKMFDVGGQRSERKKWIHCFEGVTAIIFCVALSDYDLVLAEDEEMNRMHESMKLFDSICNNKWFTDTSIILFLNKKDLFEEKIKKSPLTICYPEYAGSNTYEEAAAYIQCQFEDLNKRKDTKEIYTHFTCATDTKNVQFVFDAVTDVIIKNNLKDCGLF
# Sequence of wild type Gα13 / Gβ1γ2 (P59768 2-68): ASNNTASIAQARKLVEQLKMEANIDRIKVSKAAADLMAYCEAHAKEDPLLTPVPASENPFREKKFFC
# Sequence of wild type Gα13 / Gβ1γ2 (P62873 whole entry, further chain): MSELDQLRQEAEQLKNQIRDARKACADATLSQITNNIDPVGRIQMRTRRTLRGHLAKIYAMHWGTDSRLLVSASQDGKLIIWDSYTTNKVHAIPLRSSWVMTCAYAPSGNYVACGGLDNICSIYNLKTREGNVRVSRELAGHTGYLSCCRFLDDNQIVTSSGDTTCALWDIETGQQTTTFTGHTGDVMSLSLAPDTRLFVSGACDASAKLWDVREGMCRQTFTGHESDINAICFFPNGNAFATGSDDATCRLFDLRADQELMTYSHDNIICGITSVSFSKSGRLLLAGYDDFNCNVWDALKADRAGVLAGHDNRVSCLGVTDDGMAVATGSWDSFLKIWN
# Sequence of wild type Gα13 / Gβ1γ2 (Q14344 whole entry): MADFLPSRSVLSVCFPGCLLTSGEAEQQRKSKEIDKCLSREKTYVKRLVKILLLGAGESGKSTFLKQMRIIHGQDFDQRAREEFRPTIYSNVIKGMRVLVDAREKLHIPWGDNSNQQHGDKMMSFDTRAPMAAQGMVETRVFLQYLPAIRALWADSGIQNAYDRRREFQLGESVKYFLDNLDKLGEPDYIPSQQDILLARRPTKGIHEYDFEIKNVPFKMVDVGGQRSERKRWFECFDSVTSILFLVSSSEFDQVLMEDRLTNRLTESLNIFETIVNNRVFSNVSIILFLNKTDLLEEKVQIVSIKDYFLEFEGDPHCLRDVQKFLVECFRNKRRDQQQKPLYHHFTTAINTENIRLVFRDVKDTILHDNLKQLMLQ
# Sequence of Gαi/q(Q204L) (P63096 whole entry V50I/K54R/Y69F/V72L/K180P/V185I/T187Y/H188P/Q204L): as the sequence (P63096 whole entry V50I/Y69F/V72L/K180P/V185I/T187Y/H188P) above, with K54R, Q204L counted along it
structure (smiles),measurement,setting,value
"C=C1C(=O)N[C@@H](C)C(=O)N(C)[C@@H](C)C(=O)N[C@@H]([C@H](OC(=O)[C@@H](NC(=O)CC)[C@H](O)C(C)C)C(C)C)C(=O)N(C)[C@@H]([C@@H](C)OC)C(=O)O[C@H](C(C)C)[C@H](NC(C)=O)C(=O)O[C@H](Cc2ccccc2)C(=O)N1C [FR, FR900359] (Ac-[X1][dPhLac][NMeDha]A[NMeA][X1](Leu(3R-OH,Nα-propionyl))[NMeT](Me); ester 1-C)",Fold less potent toward Gαi/q(R54K) than Gαi/q (nucleotide exchange),[1],> 10 fold
same,Apoptosis (increased fraction of sub-G1/G0 cells),[2],induced
same,Cell cycle inhibition (decreased fraction of S- or G2/M-phase cells),[2],induced
same,Increase of association between Gβγ and affinity-tagged constitutively active Gαq (co-purification),[3],9 fold
same,IC50,[4],1 nM
same,Effect on interaction between constitutively active Gα13(Q226L) and Gβ1γ2,[5],lack of effect
same,EC50,[6],6 nM
same,Melanocytic pigmentation,[7],increased
same,Expression of PRC2-regulated genes,[8],unaffected
same,IC50,[9],25 nM
same,EC50,[10],2 nM
same,Effect on cell cycle and apoptosis,[11],no effect
same,Effect on proliferation,[12],no effect
same,Reduction of IP1 abundance,[13],> 50 fold
same,Increase in proportion of DCT-positive cells,[14],1.6 fold
same,Increase in proportion of PMEL-positive cells,[14],3.9 fold
same,Increase in proportion of TYR-positive cells,[14],1.8 fold
same,Increase of association between Gβγ and affinity-tagged wild type Gαq (co-purification),[15],19 fold
same,Reduction of IP1 abundance,[16],> 50 fold
same,Morphological changes,[17],no effect
same,Melanocytic pigmentation,[18],increased
same,Effect on transcriptional reporter driven by constitutively active Gα13,[19],no effect
same,Decrease in expression of BBC3/PUMA,[20],3.5 fold
same,Decrease in expression of PMAIP1/NOXA,[20],2.5 fold
same,Decrease in expression of p21CIP1 (CDKN1A),[20],3.0 fold
same,Reduction of IP1 abundance,[21],~ 2 fold
same,Effect on interaction between wild type Gα13 and Gβ1γ2,[22],lack of effect
same,Fold less potent toward Gαi/q(R54K) than Gαi/q (cAMP signaling in cells),[23],~ 30 fold
same,IC50,"[23]; read-out: IC50, attenuation of Gαi/q(R54K)-mediated inhibition of forskolin-induced cAMP accumulation, cannabinoid type 1 receptors, WIN 55,212-2",~800 nM
same,Effect on interaction between constitutively active Gα13 and RGS domain of LARG,[24],lack of effect
same,Apoptosis (increased fraction of sub-G1/G0 cells),[25],induced
same,Cell cycle inhibition (decreased fraction of S- or G2/M-phase cells),[25],induced
same,Increase in proportion of DCT-positive cells,[26],3.5 fold
same,Increase in proportion of PMEL-positive cells,[26],6.8 fold
same,Correction of GTP hydrolysis defect of Gαi/q(Q204L),[27],not corrected
